Series [1] relates to Pseudomonas aeruginosa. Briefly: Antimicrobial activity against Pseudomonas aeruginosa 799/WT after 24 hrs by Kirby-Bauer agar diffusion assay. It counts as functional. Summed up:
(§1)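 Modified Kirby-Bauer well diffusion. Overnight LB cultures (18–24 h) were standardized in 0.9% saline to 0.5 McFarland and mixed into melted MHII agar at 47–50 °C, giving ~5×10³ CFU/mL. 9 mm wells received 50 µL of 2.0 mM compound in 10:1 MeOH:DMSO. Plates were incubated 24 h at 37 °C, then growth-inhibition zone diameter was measured (mm) by caliper.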

In series [2] the test system is Escherichia coli. Kind of series: Antimicrobial activity against Escherichia coli DC0 after 24 hrs by Kirby-Bauer agar diffusion assay. It counts as functional. In a few lines:
as §1

The test system of series [3] is Sporobolomyces salmonicolor. Kind of series: Antimicrobial activity against Sporidiobolus salmonicolor 549 after 24 hrs by Kirby-Bauer agar diffusion assay. It counts as functional. Summed up: as §1
The next series deals with HeLa. Briefly: Cytotoxicity against human HeLa cells. The series is classed as cell-based.
The subject of series [4] is Staphylococcus aureus. Kind of series: Antimicrobial activity against methicillin-resistant Staphylococcus aureus 134/94 after 24 hrs by Kirby-Bauer agar diffusion assay. It counts as functional. Summed up: (§2)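 Overnight LB cultures (18–24 h) adjusted to a 0.5 McFarland standard (1.5×10^6 CFU/mL in 0.9% saline), then 0.1 mL mixed into 34 mL molten MHII agar at 47–50 °C (~5×10^3 CFU/mL). 50 µL of 2.0 mM compound in 10:1 MeOH:DMSO placed in 9 mm wells. Incubated at 37 °C for 24 h; inhibition zone diameter (mm) measured by caliper.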

A further series concerns MCF7. Briefly: Cytotoxicity against human MCF7 cells. The series is classed as cell-based.
Series [5] deals with Staphylococcus aureus. Kind of series: Antimicrobial activity against Staphylococcus aureus SG511 assessed after 18 hrs by broth microdilution method. As to conditions: SG511, 18 h. The series is classed as functional. Summed up:
(§3)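 CLSI broth microdilution in cation-adjusted MHII broth. 20 mM DMSO stocks were diluted to 512 µM, then serially 2-fold, giving final 128–0.0625 µM with 5×10⁵ CFU/mL inoculum. Incubated 18 h at 37 °C. MIC90 was the lowest concentration giving 90% inhibition by visual turbidity versus DMSO wells. Run in triplicate.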

In series [6] the test system is Bacillus subtilis. Briefly: Antimicrobial activity against Bacillus subtilis ATCC 6633 after 24 hrs by Kirby-Bauer agar diffusion assay. The series is classed as functional. Summed up:
as §1

For series [7], the system named is Pseudomonas aeruginosa. Briefly: Antimicrobial activity against Pseudomonas aeruginosa 799/61 after 24 hrs by Kirby-Bauer agar diffusion assay. It counts as functional. Summed up:
as §1

The test system of series [8] is Enterococcus faecalis. Briefly: Antimicrobial activity against Enterococcus faecalis ATCC 49532 after 24 hrs by Kirby-Bauer agar diffusion assay. It counts as functional. In a few lines:
as §1

The test system of series [9] is Micrococcus luteus. Briefly: Antimicrobial activity against Micrococcus luteus ATCC 10240 after 24 hrs by Kirby-Bauer agar diffusion assay. The series is classed as functional. Summed up: as §1
In series [10] the test system is Escherichia coli. Briefly: Antimicrobial activity against Escherichia coli DC2 after 24 hrs by Kirby-Bauer agar diffusion assay. The series is classed as functional. In a few lines:
as §1

For series [11], the system named is Mycolicibacterium vaccae. Briefly: Antimicrobial activity against Mycobacterium vaccae IMET 10670 after 24 hrs by Kirby-Bauer agar diffusion assay. The series is classed as functional. In a few lines:
as §1

In series [12] the test system is Micrococcus luteus. Kind of series: Antimicrobial activity against Micrococcus luteus ATCC 10240 assessed after 18 hrs by broth microdilution method. The series is classed as functional. As to conditions: ATCC 10240, 18 h. Summed up:
as §3

Series [13] deals with Enterococcus faecalis. Briefly: Antimicrobial activity against vancomycin-resistant Enterococcus faecalis 1528 after 24 hrs by Kirby-Bauer agar diffusion assay. It counts as functional. Summed up:
as §2

A further series relates to PC-3. Briefly: Cytotoxicity against human PC3 cells. The series is classed as cell-based.
The subject of series [14] is Enterococcus faecalis. Briefly: Antimicrobial activity against Enterococcus faecalis ATCC 49532 assessed after 18 hrs by broth microdilution method. The series is classed as functional. As to conditions: ATCC 49532, 18 h. In a few lines:
as §3

Series [15] relates to Staphylococcus aureus. Briefly: Antimicrobial activity against Staphylococcus aureus SG511 after 24 hrs by Kirby-Bauer agar diffusion assay. It counts as functional. In a few lines:
as §1

The test system of series [16] is Sporobolomyces salmonicolor. Kind of series: Antimicrobial activity against Sporidiobolus salmonicolor 549 at 10 ug/ml after 24 hrs by Kirby-Bauer agar diffusion assay. The series is classed as functional. As to conditions: Sporobolomyces salmonicolor, 549, 24 h; read-out: DIZ. Summed up: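 Control for the yeast: amphotericin B, 10 µg/mL in 10:1 DMSO:MeOH, 50 µL per 9 mm well in inoculated MHII agar (~5×10³ CFU/mL). Incubated at 37 °C for 24 h; growth-inhibition zone diameter measured in mm.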

In series [17] the test system is Micrococcus luteus. Kind of series: Antimicrobial activity against Micrococcus luteus ATCC 10240 at 5 ug/ml after 24 hrs by Kirby-Bauer agar diffusion assay. The series is classed as functional. Conditions: ATCC 10240, 24 h, read-out: DIZ. In a few lines:
(§4)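 Ciprofloxacin control, 5 µg/mL in water, 50 µL per 9 mm well in MHII agar seeded with ~5×10³ CFU/mL (saline suspension standardized to 0.5 McFarland from an overnight LB culture). Incubated at 37 °C for 24 h; inhibition zone diameter read in mm.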

Series [18] relates to Staphylococcus aureus. Kind of series: Antimicrobial activity against Staphylococcus aureus SG511 at 5 ug/ml after 24 hrs by Kirby-Bauer agar diffusion assay. Conditions: SG511, 24 h, read-out: DIZ.
For series [19], the system named is Pseudomonas aeruginosa. Briefly: microbe, parasite or virus in culture. As to conditions: 799/WT, 24 h, read-out: DIZ.
The subject of series [20] is Staphylococcus aureus. Kind of series: microbe, parasite or virus in culture. As to conditions: 134/94, 24 h, read-out: DIZ.
The subject of series [21] is Bacillus subtilis. Briefly: microbe, parasite or virus in culture. As to conditions: ATCC 6633, 24 h, read-out: DIZ.
Series [22] relates to Escherichia coli. Briefly: Antimicrobial activity against Escherichia coli DC0 at 5 ug/ml after 24 hrs by Kirby-Bauer agar diffusion assay. As to conditions: DC0, 24 h, read-out: DIZ.
Series [23] concerns Enterococcus faecalis. Kind of series: microbe, parasite or virus in culture. Conditions: Enterococcus faecalis, 1528, 24 h, read-out: DIZ.
Series [24] relates to Enterococcus faecalis. Briefly: microbe, parasite or virus in culture. As to conditions: ATCC 49532, 24 h, read-out: DIZ.
The subject of series [25] is Pseudomonas aeruginosa. Briefly: microbe, parasite or virus in culture. Conditions: 799/61, 24 h, read-out: DIZ.
Series [26] has as its system Mycolicibacterium vaccae. Kind of series: Antimicrobial activity against Mycobacterium vaccae IMET 10670 at 5 ug/ml after 24 hrs by Kirby-Bauer agar diffusion assay. The series is classed as functional. Conditions: IMET 10670, 24 h, read-out: DIZ. In a few lines:
as §4

Series [27] deals with Escherichia coli. Kind of series: Antimicrobial activity against Escherichia coli DC2 at 5 ug/ml after 24 hrs by Kirby-Bauer agar diffusion assay. As to conditions: DC2, 24 h, read-out: DIZ.

SMILES strings stand for the structures. Converted amounts (≈) assume the structure as drawn.

Take `CO[C@@H]1C=C[C@@H](N(O)c2ccc(Br)cn2)CC1` (racemic): the “diameter of the inhibition zone (DIZ)” value in the series with Pseudomonas aeruginosa [1] is reported as “<=10 mm”; with Escherichia coli [2], “<=10 mm”; in series [3], “<=10 mm”; in the series on Staphylococcus aureus [4] it was 11 mm; with Bacillus subtilis [6] it was “<=10 mm”; with Pseudomonas aeruginosa [7], “<=10 mm”. Also, the “diameter of the inhibition zone (DIZ)” value in the series with Enterococcus faecalis [8] is 16 mm; in the series on Micrococcus luteus [9], 34 mm; in the series with Escherichia coli [10], “<=10 mm”; in the series with Mycolicibacterium vaccae [11] it was 11 mm; with Enterococcus faecalis [13], 16 mm; with Staphylococcus aureus [15], 12 mm. Besides, the Activity result in the series with HeLa, in the series with MCF7 and in the series with PC-3 was “Non-toxic” in each case. In addition, the MIC90 with Staphylococcus aureus [5] is over 128 µM; against Micrococcus luteus [12], 4 µM (≈ 1.2 µg/mL); in the series on Enterococcus faecalis [14], over 128 µM.
For the compound `C=C(C)C(C)N(O)c1cccc(C)n1` (racemic), the “diameter of the inhibition zone (DIZ)” value is “<=10 mm” in the series on Pseudomonas aeruginosa [1]; “<=10 mm” in the series with Escherichia coli [2]; “<=10 mm” in [3]; 11 mm with Staphylococcus aureus [4]; “<=10 mm” in the series on Bacillus subtilis [6]; “<=10 mm” in the series with Pseudomonas aeruginosa [7]. Further, the “diameter of the inhibition zone (DIZ)” value in the series with Enterococcus faecalis [8] is 15 mm; with Micrococcus luteus [9] it was 48 mm; with Escherichia coli [10] it was “<=10 mm”; with Mycolicibacterium vaccae [11] it was 16 mm; in the series with Enterococcus faecalis [13] it was 16 mm; in the series with Staphylococcus aureus [15] it was 12 mm. Further, the Activity result with HeLa, with MCF7 and in the series on PC-3 was “Non-toxic” throughout. Further, the MIC90 in the series on Staphylococcus aureus [5] was over 128 µM; with Micrococcus luteus [12], 4 µM (≈ 0.769 µg/mL); against Enterococcus faecalis [14], over 128 µM.
With `C=C(C)C(CC/C(C)=C/CO)N(O)c1ccccn1` (racemic), the “diameter of the inhibition zone (DIZ)” value in the series on Pseudomonas aeruginosa [1] was “<=10 mm”; in the series on Escherichia coli [2], “<=10 mm”; in series [3], “<=10 mm”; with Staphylococcus aureus [4] it was 16 mm; in the series with Bacillus subtilis [6], 11 mm; with Pseudomonas aeruginosa [7], “<=10 mm”. Moreover, the “diameter of the inhibition zone (DIZ)” value is reported as 20 mm in the series on Enterococcus faecalis [8]; 35 mm in the series with Micrococcus luteus [9]; “<=10 mm” in the series on Escherichia coli [10]; 16 mm in the series on Mycolicibacterium vaccae [11]; 16 mm in the series with Enterococcus faecalis [13]; 19 mm in the series on Staphylococcus aureus [15]. Besides, the Activity result in the series with HeLa, with MCF7 and in the series with PC-3 was “Non-toxic” in each case. Besides, the MIC90 is 64 µM (≈ 16.8 µg/mL) in the series on Staphylococcus aureus [5], 8 µM (≈ 2.1 µg/mL) in the series on Micrococcus luteus [12] and over 128 µM in the series with Enterococcus faecalis [14].
On to `C[C@@H]1[C@H](O)[C@@H](C)/C=C/C=C/C=C/C=C/C=C/C=C/C=C/[C@H](O[C@@H]2O[C@H](C)[C@@H](O)[C@H](N)[C@@H]2O)C[C@@H]2O[C@](O)(C[C@@H](O)C[C@@H](O)[C@H](O)CC[C@@H](O)C[C@@H](O)CC(=O)O[C@H]1C)C[C@H](O)[C@H]2C(=O)O` [AMPHOTERICIN B], for which the zone of inhibition at 10 µg/mL in series [16] was 16 mm.
As for `O=C(O)c1cn(C2CC2)c2cc(N3CCNCC3)c(F)cc2c1=O` [CIPROFLOXACIN], the zone of inhibition at 5 µg/mL was at most 10 mm with Micrococcus luteus [17]; at least 21 mm with Staphylococcus aureus [18]; at least 21 mm in the series on Pseudomonas aeruginosa [19]; 11 mm in the series with Staphylococcus aureus [20]; at least 21 mm in the series on Bacillus subtilis [21]; at least 21 mm in the series with Escherichia coli [22]. In addition, the zone of inhibition at 5 µg/mL in the series on Enterococcus faecalis [23] was 16 mm; with Enterococcus faecalis [24] it was 16 mm; in the series with Pseudomonas aeruginosa [25] it was at least 21 mm; with Mycolicibacterium vaccae [26], at least 21 mm; in the series with Escherichia coli [27], at least 21 mm. Also, the MIC90 against Staphylococcus aureus [5] turned out to be 0.5 µM (≈ 0.166 µg/mL); in the series with Enterococcus faecalis [14] it was 2 µM (≈ 0.663 µg/mL).

The values above are taken from ChEMBL document CHEMBL1914331, “N-O chemistry for antibiotics: discovery of N-alkyl-N-(pyridin-2-yl)hydroxylamine scaffolds as selective antibacterial agents using nitroso Diels-Alder and ene chemistry” (J Med Chem, 2011).
